Screening results (PubChem BioAssay)
FN deposition inh = inhibitors of fibronectin matrix deposition, primary screen, AH1F cells, Alexa488-fibronectin fluorescence, plate reader; AH1F fibroblasts, overnight; inhibition, % at 12.6 µM; hit rate 0.086% among 350,000;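 active = mean inhibition across replicates of 30% or more, regardless of how many single replicates reach that level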;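 note: positive control wells lacked labelled fibronectin entirely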
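Assay system: AH1F fibroblasts / Quantity: 10000 cells per well / Medium: DMEM plus 2% serum, read in PBS / Reagent: labelled fibronectin 24 nM / Dosing: single dose, pinned / Times: 1 h cell attachment, overnight exposure to compound and label / Signal: fluorescence, ex 485 nm, em 525 nm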
SR-BI DiI inh = inhibitors of SR-BI mediated HDL lipid uptake, primary screen, ldlA[mSR-BI] cells, fluorescence, single point. Scavenger receptor class B member 1 (Mus musculus), Q61009. inhibition, % at 12.5 µM. AID 488896, 2010. ldlA[mSR-BI] CHO cells, DiI-HDL uptake fluorescence, 3 h. hit rate 0.96% among 320,000;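 active = mean replicate inhibition of at least 70% and a set share of replicates each scoring 70 or more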;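 note: 0% = median of neutral control wells and 100% = median of positive control wells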
Target sequence (Q61009 whole entry, looked up): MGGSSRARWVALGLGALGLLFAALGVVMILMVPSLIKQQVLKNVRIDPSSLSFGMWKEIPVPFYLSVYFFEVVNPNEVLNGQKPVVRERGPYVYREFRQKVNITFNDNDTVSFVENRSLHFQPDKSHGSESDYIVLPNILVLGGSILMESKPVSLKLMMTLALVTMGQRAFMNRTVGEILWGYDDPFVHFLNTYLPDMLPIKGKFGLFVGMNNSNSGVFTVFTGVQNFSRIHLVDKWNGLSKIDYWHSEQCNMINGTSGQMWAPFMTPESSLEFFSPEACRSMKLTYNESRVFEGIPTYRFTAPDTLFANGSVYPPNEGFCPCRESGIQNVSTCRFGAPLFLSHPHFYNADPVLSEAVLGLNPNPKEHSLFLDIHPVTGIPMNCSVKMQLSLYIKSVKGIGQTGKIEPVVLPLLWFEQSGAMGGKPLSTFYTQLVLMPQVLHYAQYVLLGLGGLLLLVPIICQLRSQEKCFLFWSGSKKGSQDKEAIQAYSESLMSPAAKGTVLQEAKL
CaV13 ICDI inh = Disruptors of the CACNA1D IQ motif to Ca2+-dependent inactivation inhibitor domain association, primary screening, Förster resonance energy transfer in intact living …. HEK cells, CFP/YFP FRET ICDI-IQ, plate reader, 10 min; percent FRET-ratio fall versus neutral wells. inhibition, % at 12.3 µM. hit rate 0.098% among 340,000. AID 743397;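 active = mean replicate inhibition of at least 30% and at least 1% of replicates passing that level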;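 note: 0% = median of the neutral control wells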
SR-BI uptake up = activators of SR-BI mediated DiI-HDL uptake, primary screen, ldlA[mSR-BI] CHO cells, DiI fluorescence; 3 h; 100 = double the neutral-control signal; activation, % at 12.5 µM; hit rate 0.096% among 320,000; AID 504775, 2011;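 active = mean replicate activation of at least 60% and every replicate at or above 60%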;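 note: 0% = median plate neutral-control signal and 100% = twice that signal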
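Test system: SR-BI-overexpressing, LDLR-lacking CHO cells. Measured by: DiI fluorescence, bottom read. Medium: Ham's F12 with 0.5% BSA, HEPES 25 mM, pH 7.4. Timing: 3 h uptake period with compound, 37 °C.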
Efflux pump inh = inhibitors of Candida efflux pumps in yeast, primary screen, S. cerevisiae, Nile Red, multiplex | inhibition, % at 10 µM | AID 485275, 2010 | S. cerevisiae Candida pump triplex | hit rate 0.44% among 330,000;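 active = plate passing quality check with inhibition over a set limit, or well fluorescence over plate mean plus 4 SD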;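 note: Nile Red retained in pooled yeast measured as flow cytometry median fluorescence; 0% = buffer negative control and 100% = Enniatin B positive control; higher means more Nile Red kept so more efflux inhibition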
Numbers without * were called inactive; ? = inconclusive; . = no result shown; + = active, no number. An excerpt weighted towards active compounds, which were near 1.2% of everything screened.

SMILES	FN deposition inh	SR-BI DiI inh	CaV13 ICDI inh	SR-BI uptake up	Efflux pump inh
CN(C)CCCNC(=O)C[C@@H]1C=C[C@H](NC(=O)Cc2cccnc2)[C@@H](CO)O1	-2.6	.	.	.	.
COc1ccc(/C=C(/C#N)C(=O)Nc2cccnc2)cc1OC	3.0	9.9	-14.9	-9.9	0.1
COC(=O)[C@@H]1C[C@H]2CC[C@H](O)C[C@H]2N1Cc1ccc(C)s1	-2.4	-60.1	-6.6	60.1*	0.0
CO[C@H]1CN(C)C(=O)c2cc(NC(=O)Nc3ccccc3)ccc2OC[C@@H](C)N(C(=O)Nc2c(C)noc2C)C[C@H]1C	-0.4	.	.	.	.
CCOc1ccccc1/C=C/c1onc(C)c1S(=O)(=O)N1CCC(C(=O)N2CCCCCC2)CC1	-0.4	92.1*	-7.6	-92.1	-0.1
C/C(=N\Nc1nc(C)c(C)s1)c1ccc([N+](=O)[O-])cc1	5.1	81.0*	2.4	-81.0	0.0
Cc1ccc(-c2cc(C(=O)N/N=C/c3c(C)nn(-c4ccccc4)c3C)[nH]n2)cc1	.	77.8*	0.8	-77.8	.
CC1(C)CC(=O)c2c(O)cc(OCC(=O)N3CCN(c4ccc(F)cc4)CC3)cc2O1	5.6	79.7*	-2.5	-79.7	0.0
CCc1ccc(CCC(=O)Nc2sc3c(c2C#N)CCCC3)o1	-15.0	62.4	-10.9	-62.4	-0.1
COc1cccc(CNC(=O)COc2cc3c(c4oc(=O)cc(C)c24)CCC(C)(C)O3)c1	.	77.1*	.	-77.1	0.4
Cc1cc(/C=N/NC(N)=S)c(C)n1-c1ccc(Cl)c(Cl)c1	-9.5	81.5*	-17.8	-81.5	-2.0
O=C(C[C@H]1CC[C@H]2[C@@H](COC[C@H](O)CN2Cc2cccc(-c3ccncc3)c2)O1)N1CCCCC1	-5.6	.	.	.	.
Cc1[nH]n(-c2ccccc2)c(=O)c1/C=N/NC(=O)c1ccc(O)cc1O	.	43.9	.	-43.9	-0.1
COc1ccc(NC(=O)/C(C#N)=C/c2cccnc2)c(OC)c1	4.3	-1.4	-5.3	.	0.0
O=C(N/N=C/c1cc(Br)ccc1O)c1cccc(N2CCCC2=O)c1	-0.3	105.8*	-16.2	-105.9	0.1
CCC(NC(=O)c1cc(COc2ccc(Cl)cc2OC)on1)c1ccncc1 (configuration not stated)	-2.0	39.0	-5.6	-39.0	-0.4
COc1cc(C(=O)Nc2ccc(Cl)c([N+](=O)[O-])c2)cc(OC)c1OC	8.3	79.7*	-1.4	-79.7	0.0
O=C(NN=Cc1cc([N+](=O)[O-])ccc1O)c1cccc2ccccc12	.	134.0*	-5.3	-134.0	.
COCCn1c(=N)c(S(=O)(=O)c2ccc(F)cc2)cc2c(=O)n3ccccc3nc21	-2.2	-30.7	103.6*	30.7	0.1
c1ccc(-c2cn3nc4c(nc3n2)CCCC4)cc1	.	-10.0	33.5*	10.0	0.1
O=C(Nc1nc(-c2ccccc2)cs1)c1ccc(N2CCOCC2)c([N+](=O)[O-])c1	.	78.6*	.	-78.6	-0.3
Cc1cccc(C(=O)Nc2ccc(C(=O)N/N=C/c3ccc4c(c3)OCO4)cc2)c1	3.5	85.3*	-3.1	-85.3	0.0
O=C(Nc1ccccc1N1CCN(c2ccccc2)CC1)c1ccccc1F	-0.6	75.0*	-4.0	-75.0	-0.2
O=C(C[C@@H]1CC[C@H]2[C@@H](COC[C@H](O)CN2CCC(F)(F)F)O1)NCc1ccc(Oc2ccccc2)cc1	9.5	.	.	.	.
COC(=O)[C@]1(C)CCC[C@@]2(C)C3CC[C@@]4(C)C[C@]3(CCC21)CC(=O)N4 (some centres not stated)	0.4	-8.9	-8.8	8.9	0.1
SMILES	FN deposition inh	SR-BI DiI inh	CaV13 ICDI inh	SR-BI uptake up	Efflux pump inh
COc1ccc(/C=C2\CCC/C(=C\c3ccc(OC)c(OC)c3OC)C2=O)c(OC)c1OC	5.6	73.7*	-4.3	-73.7	.
CCN(CC)C(=O)c1sc2nc(N3CCOCC3)c3c(c2c1N)CCCC3	0.4	19.7	-4.2	-19.7	0.2
CC(C)NC(=O)Nc1ccc2c(c1)C(=O)N([C@H](C)CO)C[C@H](C)[C@H](CN(C)Cc1ccc(C(=O)O)cc1)OCCCC[C@H](C)O2	-2.7	.	.	.	.
Cc1cc(C)nc(/N=C(\NC(=O)C(C)(C)C)Nc2ccccc2)n1	-7.9	-2.2	-18.3	2.2	0.0
C[C@@H]1CN([C@@H](C)CO)C(=O)c2cc(NC(=O)c3ccncc3)ccc2O[C@@H](C)CCCCO[C@H]1CN(C)C(=O)Nc1ccc(F)cc1	6.5	.	.	.	.
CC1CC(C)CN(C(=O)COC(=O)c2ccc(N3CCCC3=O)cc2)C1 (configuration not stated)	-3.0	10.4	-5.4	-10.4	0.3
Cc1cc(-c2ccccc2)c2ccc(NC(=O)C(C)(C)C)nc2n1	-7.7	-88.8	45.4*	?	-0.1
CNC(=O)C[C@H]1CC[C@@H]2[C@@H](COc3ccc(NC(=O)c4ccc5c(c4)OCO5)cc3C(=O)N2C)O1	3.8	.	.	.	.
O=C(COC(=O)/C=C/c1ccccc1Cl)NC1CCCCCC1	-2.6	-64.6	-4.3	64.6*	0.1
Cc1cc(C(=O)N/N=C/c2cccc(OC(=O)c3cccc(Br)c3)c2)n[nH]1	.	23.0	.	-23.0	0.1
COc1ccc(CCN=C(N)NS(=O)(=O)c2ccc(F)cc2)cc1	-0.2	0.4	72.5*	-0.4	-0.3
CSc1ccc(Cl)c(C(=O)N2CCOc3ccccc32)c1	13.8	25.4	51.6*	-25.4	-0.1
O=C(C[C@@H]1CC[C@H](NS(=O)(=O)c2ccc(F)cc2)[C@H](CO)O1)NCc1ccccc1F	-11.9	.	.	.	.
CC1(C)Cc2c(sc(NC(=O)COc3ccc(Cl)cc3)c2C#N)C(C)(C)N1	.	.	.	.	1.6*
O=C(c1ccco1)N1CCN(C(=O)c2ccco2)CC1	-2.0	.	-9.7	.	.
O=C(CCC(=O)NCCCc1ccccc1)NCCCc1ccccc1	-1.3	-61.7	-2.4	61.7*	-0.2
COc1cc(C(=O)Oc2ccccc2/C=N/NC(=O)c2ccc(Cl)cc2Cl)cc(OC)c1OC	.	82.4*	.	-82.4	-0.1
CC(OC(=O)c1ccc(Cl)nc1)C(=O)NC1CCCC1 (configuration not stated)	-4.7	-412.1	-3.0	412.1*	-0.1
COc1ccc(-c2csc(NC(=S)NC(=O)/C=C/c3ccc(C(C)C)cc3)n2)cc1OC	.	75.2*	.	-75.2	-0.2
CN1CCc2c(sc(NC(=O)c3cc(Cl)sc3Cl)c2C(N)=O)C1	-2.7	.	+	.	0.1
COc1cc(C(=O)Nc2ccc(N3CCCS3(=O)=O)cc2)c([N+](=O)[O-])cc1OC	0.5	81.2*	-12.1	-81.2	0.0
COc1cc2c(cc1OC)C1(Nc3c-2c(-c2ccccc2)nn3-c2ccccc2)C(=O)Nc2ccccc21 (configuration not stated)	.	-7.3	.	7.3	1.2*
